Published values gathered from unrelated publications.
Compare with care: the assays were run in different laboratories.
ASH1L: Histone-lysine N-methyltransferase ASH1L (ASH1L, Homo sapiens, UniProt Q9NR48)
Nos2: Nitric oxide synthase, inducible (Nos2, Mus musculus, UniProt P29477)
RET: Proto-oncogene tyrosine-protein kinase receptor Ret (RET, Homo sapiens, UniProt P07949)
MARK4: MAP/microtubule affinity-regulating kinase 4 (MARK4, Homo sapiens, UniProt Q96L34)
BAZ2A bromodomain: Bromodomain adjacent to zinc finger domain protein 2A, bromodomain (BAZ2A, Homo sapiens, UniProt Q9UIF9)

Structure (SMILES)	target	assay	setting	measurement	value
Oc1ccc(-c2nc(-c3ccncc3)c(-c3ccc(F)cc3)[nH]2)cc1	ASH1L	thermal stability, DSF	10 µM	ΔTm	0.27 °C
Nc1ncnc2occ(-c3ccc(NC(=O)Nc4cc(C(F)(F)F)ccc4F)cc3)c12	Citron Rho-interacting kinase (CIT, Homo sapiens, UniProt O14578)	cell-free assay, inhibitor	20 µM	remaining signal	1.3%
Cc1nc(O)nc(O)c1C	Nos2	enzyme activity, inhibitor	1 mM	inhibition	> 40%
Cc1ccc(C(=O)Nc2ccc(CN3CCN(C)CC3)c(C(F)(F)F)c2)cc1C#Cc1cnc2cccnn12	Phosphatidylinositol 5-phosphate 4-kinase type-2 gamma (PIP4K2C, Homo sapiens, UniProt Q8TBX8)	cell-free assay	23.5 nM	remaining signal	99%
CC(C)[C@@H]1NC(=O)[C@@H]2CCCN2C(=O)[C@H](Cc2ccccc2)NC(=O)CSC[C@@H](C(=O)N[C@@H](Cc2ccc(O)cc2)C(N)=O)NC(=O)[C@H](Cc2c[nH]c3ccccc23)NC(=O)[C@H](CCCCN)NC(=O)[C@H](Cc2ccccc2)N(C)C(=O)[C@H](Cc2ccccc2)NC1=O	Stimulator of interferon genes protein (STING1, Homo sapiens, UniProt Q86WV6, H232R)	thermal stability, DSF	200 µM	ΔTm	5.83 °C
CC(=O)C(Cl)C(C)=O	Nos2	enzyme activity, inhibitor	1 mM	inhibition	> 40%
Cc1cc2c(cc1N1C(=O)c3cccc4c(Cl)ccc(c34)C1=O)n(C)c(=O)n2C	ASH1L	thermal stability, DSF	10 µM	ΔTm	1.2 °C
C=C(F)[C@@](N)(CCCCN)C(=O)O	Lysine decarboxylase (Hafnia alvei, UniProt P05033)	enzyme activity, inhibitor, absorbance	–	KI (inactivation)	470 µM
COc1ccccc1NC(=O)Nc1ccc2nc(NC(=O)c3ccccc3)sc2c1	RET	enzyme activity, inhibitor, radiometric	0.1 µM	remaining activity	113%
N#Cc1ccc(/C=C/CN(CC[C@H](N)C(=O)O)C[C@H]2O[C@@H](n3cnc4c(N)ncnc43)[C@H](O)[C@@H]2O)cc1	Phenylethanolamine N-methyltransferase (PNMT, Homo sapiens, UniProt P11086)	enzyme activity, inhibitor	1 µM	activity vs control	96%
O=C(Nc1ccc(NC(=O)c2ccoc2)cc1C(F)(F)F)Nc1ccc(NC(=O)c2ccoc2)cc1C(F)(F)F	RET	enzyme activity, inhibitor, radiometric	10 µM	remaining activity	101%
Cc1nn(CC(F)(F)F)cc1Nc1ncc(Br)c(NCc2ccc(S(N)(=O)=O)cc2)n1	MARK4	enzyme activity, inhibitor, radiometric	1 µM	remaining activity	79%
NS(=O)(=O)c1ccc(Nc2nc(-c3ccc(F)cc3)c3ccccc3n2)cc1	BAZ2A bromodomain	binding, competition with immobilised ligand	1 µM	remaining binding	71%
O=C(NCc1cccnc1-n1cnc2ccccc21)c1ccc2[nH]c(=O)[nH]c2c1	RET	enzyme activity, inhibitor, radiometric	10 µM	remaining activity	90.8%
CN(C)C1CCN(CC#Cc2nn(C3CCCC3)c3nc(NCc4ccccc4)ncc23)C1 (centres unmarked)	Tyrosine-protein kinase Lck (LCK, Homo sapiens, UniProt P06239)	enzyme activity, inhibitor, FRET	10 µM	inhibition	78%
Cc1nn(C)c2ncc(C(=O)NC(=O)Nc3ccc(F)c(C(F)(F)F)c3)cc12	C-C chemokine receptor type 4 (CCR4, Homo sapiens, UniProt P51679)	ligand displacement, radioligand	10 µM	inhibition	< 10%
CC(=O)c1cccc(NC(=O)Nc2cc3c(cc2Oc2ccccc2)n(C)c(=O)n3C)c1	RET	enzyme activity, inhibitor, radiometric	0.1 µM	remaining activity	104%
CCCOc1ccc(OC)c(F)c1C(=O)c1ccc(C(=O)N[C@@H]2CNC[C@H]2NC(=O)c2ccc3[nH]ncc3c2)cc1	RET	enzyme activity, inhibitor	0.75 µM	remaining activity	41%
COCC(=O)Nc1cc(C(=O)N(C)CCc2c(C)n[nH]c2C)c2c(c1)ncn2Cc1ccc(F)cc1	RET	enzyme activity, inhibitor, radiometric	0.1 µM	remaining activity	118%
Cc1cnc(Nc2ccc(OCCN3CCCC3)cc2)nc1Nc1cccc(S(=O)(=O)NC(C)(C)C)c1	BAZ2A bromodomain	thermal stability, DSF	10 µM	ΔTm	-0.11 °C
COc1ccc(OC)c(NC(=O)Nc2cc(OC)c3nc(NC(=O)c4ccccc4)sc3c2)c1	RET	enzyme activity, inhibitor, radiometric	10 µM	remaining activity	94.4%
C[S+]([O-])c1ccc(-c2nc(-c3ccncc3)c(-c3ccc(F)cc3)[nH]2)cc1 (centres unmarked)	ASH1L	thermal stability, DSF	10 µM	ΔTm	0.31 °C
CN1CCc2cc(Nc3ncc(C4CC4)c(NCCCNC(=O)C4CCC4)n3)ccc2C1	MARK4	enzyme activity, inhibitor, radiometric	1 µM	remaining activity	3%
Cn1cncc1C1=CN(c2ncnc3[nH]cnc23)CCS1	Serine/threonine-protein kinase LATS2 (LATS2, Homo sapiens, UniProt Q9NRM7)	enzyme activity, inhibitor, radiometric	2 µM	inhibition	92.9%
COc1cc2ncnc(Nc3ccc(Oc4ccccc4)c(C)c3C)c2cc1OC	Tyrosine-protein kinase JAK2 (JAK2, Homo sapiens, UniProt O60674)	enzyme activity, inhibitor	1 µM	inhibition	3%
Cc1ccc(Nc2nc(N3CCN(C(=O)c4ccco4)CC3)nc3[nH]ncc23)cc1	RET	enzyme activity, inhibitor, radiometric	10 µM	remaining activity	99.9%
O=C(CCCCCCCCc1ccc(O)c(O)c1)c1c(O)cccc1O	Bifunctional epoxide hydrolase 2 (EPHX2, Homo sapiens, UniProt P34913)	enzyme activity, inhibitor, fluorescence	100 µM	inhibition	90.9%
CC(=O)c1cccc(NC(=O)Cc2csc(NC(=O)Nc3cccc(Cl)c3)n2)c1	RET	enzyme activity, inhibitor, radiometric	0.1 µM	remaining activity	116%
CCN(c1cc(C#CCN2CCOCC2)cc(C(=O)NCc2c(C)cc(C)[nH]c2=O)c1C)[C@H]1CC[C@H](N(C)CCOC)CC1	Histone-lysine N-methyltransferase EZH1 (EZH1, Homo sapiens, UniProt Q92800)	enzyme activity, inhibitor	1 µM	inhibition	98%
